The values that follow come from ChEMBL document CHEMBL4251599, “Synthesis and biological evaluation of coumarin derivatives containing imidazole skeleton as potential antibacterial agents” (Eur J Med Chem, 2018).

Common to all, as to assay type: functional
Test [1] has as its system Escherichia coli. Nature of the test: Antibacterial activity against Escherichia coli ATCC 35150 after 24 hrs by two fold serial dilution method. To be noted: ATCC 35150, 24 h. In short, it runs like this:
(§1)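 Broth two-fold serial dilution per CLSI, in nutrient broth. Inoculum from 24 h cultures at 28 ± 1 °C, adjusted in saline to 1×10^7-2×10^7 cfu/mL, then diluted to 1×10^5-2×10^5 cfu/mL. Test range 256 down to 0.50 µM and lower. Tubes held 24 h at 28 ± 1 °C. MIC read visually. Enrofloxacin and norfloxacin served as standards.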

The subject of test [2] is Flavobacterium columnare. Nature of the test: Antibacterial activity against Flavobacterium columnare FC-G1 after 24 hrs by two fold serial dilution method. The conditions noted are these: FC-G1, 24 h. The method, boiled down:
as §1

Test [3] has as its system Streptococcus agalactiae. Nature of the test: Antibacterial activity against Streptococcus agalactiae WB1445 after 24 hrs by two fold serial dilution method. To be noted: WB1445, 24 h. In short, it runs like this:
as §1

Test [4] relates to Staphylococcus aureus. Description: Bactericidal activity against Staphylococcus aureus ATCC 29213 incubated for 24 hrs followed by re-plating on nutrient agar and measured after overnight incubation by two fold serial dilution method. To be noted: ATCC 29213, 24 h. The method, boiled down:
(§2)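 After the MIC read, 100 µl from every tube without visible growth was spread on nutrient agar lacking compound. Plates were incubated overnight at 28 ± 1 °C. MBC was taken as the lowest concentration killing >99.9% of the initial population, seen as no growth on agar.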

The subject of test [5] is Escherichia coli. Nature of the test: Bactericidal activity against Escherichia coli ATCC 35150 incubated for 24 hrs followed by re-plating on nutrient agar and measured after overnight incubation by two fold serial dilution method. To be noted: ATCC 35150, 24 h. In short, it runs like this:
as §2

Test [6] concerns Streptococcus agalactiae. Nature of the test: Bactericidal activity against Streptococcus agalactiae WB1445 incubated for 24 hrs followed by re-plating on nutrient agar and measured after overnight incubation by two fold serial dilution method. The conditions noted are these: WB1445, 24 h. The method, boiled down:
as §2

The subject of test [7] is Staphylococcus aureus. Description: Antibacterial activity against Staphylococcus aureus ATCC 29213 after 24 hrs by two fold serial dilution method. To be noted: ATCC 29213, 24 h. In short, it runs like this: as §1
Test [8] deals with Flavobacterium columnare. Description: Bactericidal activity against Flavobacterium columnare FC-G1 incubated for 24 hrs followed by re-plating on nutrient agar and measured after overnight incubation by two fold serial dilution method. To be noted: FC-G1, 24 h. The method, boiled down: as §2

Structures are written as SMILES. Values after ≈ are worked out from the molar mass of the structure shown. Bounds are passed on as bounds.

One may read the MIC as the smallest concentration in the dilution series that meets the test's criterion for growth inhibition. Low values mean greater potency, high ones weaker potency. Usually MBC stands for the smallest concentration meeting the test's criterion for killing. A low value points to greater bactericidal potency. In the case of `O=c1ccc2ccc(OCCCCCCCCCCBr)cc2o1`, the MIC in test [1], in test [2], in test [3] and in test [7] was above 256 µM in each case. Further, the minimal bactericidal concentration (MBC) in test [4], in test [5], in test [6] and in test [8] was above 256 µM in each case.
With `Cc1cn(CCCCCCCCOc2ccc3c(C)cc(=O)oc3c2)cn1`, the MIC in test [1] was above 256 µM; in test [2] it was 8 µM (≈ 2.95 µg/mL); in test [3] it was 8 µM (≈ 2.95 µg/mL); in test [7] it was 32 µM (≈ 11.8 µg/mL). The MBC in test [4] was 256 µM (≈ 94.3 µg/mL); in test [5] it was above 256 µM; in test [6] it was 32 µM (≈ 11.8 µg/mL); in test [8] it was 16 µM (≈ 5.9 µg/mL).
Regarding `Cc1cn(CCCCOc2ccc3ccc(=O)oc3c2)cn1`, the minimal inhibitory concentration (MIC) in test [1] was 16 µM (≈ 4.77 µg/mL); in test [2] it was above 256 µM; in test [3], above 256 µM; in test [7] it was above 256 µM. For the same molecule, the MBC in test [4] is above 256 µM; in test [5] it was 32 µM (≈ 9.55 µg/mL); in test [6], above 256 µM; in test [8], above 256 µM.
For `O=c1ccc2ccc(OCCCCCCCCn3cnc4ccccc43)cc2o1`, the MIC in test [1] is above 256 µM; in test [2], 8 µM (≈ 3.12 µg/mL); in test [3], 256 µM (≈ 100 µg/mL); in test [7], 32 µM (≈ 12.5 µg/mL). In addition, the MBC was 128 µM (≈ 50 µg/mL) in test [4], above 256 µM in test [5], 512 µM (≈ 200 µg/mL) in test [6] and 32 µM (≈ 12.5 µg/mL) in test [8].
For `O=c1ccc2ccc(OCCCCn3ccnc3-c3ccccc3)cc2o1`, the MIC in test [1] is 32 µM (≈ 11.5 µg/mL); in test [2] it was above 256 µM; in test [3], above 256 µM; in test [7] it was above 256 µM. Besides, the MBC in test [4] is above 256 µM; in test [5], 128 µM (≈ 46.1 µg/mL); in test [6] it was above 256 µM; in test [8], above 256 µM.
With `O=c1ccc2ccc(OCCCCCCCCN3CCCCC3)cc2o1`, the MIC in test [2] and in test [3] was above 256 µM each time. For the same molecule, the MBC in test [6] and in test [8] was above 256 µM each time.
As for `O=c1ccc2ccc(OCCCCn3ccnc3)cc2o1`, the MIC in test [1] was 128 µM (≈ 36.4 µg/mL); in test [2] it was above 256 µM; in test [3] it was above 256 µM; in test [7], 64 µM (≈ 18.2 µg/mL). In addition, the MBC in test [4] was 256 µM (≈ 72.8 µg/mL); in test [5] it was 256 µM (≈ 72.8 µg/mL); in test [6], above 256 µM; in test [8], above 256 µM.
As to `O=c1ccc2ccc(OCCCCn3cnc4ccccc43)cc2o1`, the MIC in test [1] was 8 µM (≈ 2.68 µg/mL); in test [2], above 256 µM; in test [3], above 256 µM; in test [7], 32 µM (≈ 10.7 µg/mL). The MBC in test [4] was 256 µM (≈ 85.6 µg/mL); in test [5], 64 µM (≈ 21.4 µg/mL); in test [6], above 256 µM; in test [8], above 256 µM.
As for `O=c1ccc2ccc(OCCCCCCCCN3CCNCC3)cc2o1`, the MIC in test [2] and in test [3] was above 256 µM in each case. The minimum bactericidal concentration (MBC) in test [6] and in test [8] was above 256 µM each time.
For `O=c1ccc2ccc(OCCCCCCCCn3ccnc3-c3ccccc3)cc2o1`, the MIC in test [1], in test [2], in test [3] and in test [7] was above 256 µM each time. Moreover, the MBC in test [4], in test [5], in test [6] and in test [8] was above 256 µM throughout.
Consider `O=c1ccc2ccc(OCCCCCCCCBr)cc2o1`, for which the MIC in test [1], in test [2], in test [3] and in test [7] was above 256 µM each time. For the same molecule, the minimum bactericidal concentration (MBC) in test [4], in test [5], in test [6] and in test [8] was above 256 µM in each case.
In the case of `Cc1cc(=O)oc2cc(OCCCCCCCCBr)ccc12`, the MIC in test [1], in test [2], in test [3] and in test [7] was above 256 µM each time. Besides, the MBC in test [4], in test [5], in test [6] and in test [8] was above 256 µM in each case.
`O=c1ccc2ccc(OCCCCCCBr)cc2o1`: the MIC in test [1], in test [2], in test [3] and in test [7] was above 256 µM in each case. Moreover, the MBC in test [4], in test [5], in test [6] and in test [8] was above 256 µM each time.
For `NCCCCCCCCOc1ccc2ccc(=O)oc2c1`, the MIC in test [2] and in test [3] was above 256 µM each time. The MBC in test [6] and in test [8] was above 256 µM in each case.
